Data reported in ChEMBL document CHEMBL4177755, “Combating Drug-Resistant Fungi with Novel Imperfectly Amphipathic Palindromic Peptides” (J Med Chem, 2018).

Columns and labels:
Type in all cases: functional
Escherichia coli [1] = assay: Bactericidal activity against Escherichia coli ATCC 25922
In short: (§1)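 Wells from the 24 h, 37 °C MHB microdilution plates (bacteria at a final (0.5−1) × 10^5 CFU/mL; peptide diluted in 0.2% BSA) were plated on agar and incubated overnight. MBC is the lowest concentration killing >99.9% of cells. Each test was reproduced at least 3 times.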

Escherichia coli [2] = assay: Antibacterial activity against Escherichia coli ATCC 25922 after 18 hrs in presence of ZnCl2 by broth dilution method
Salmonella typhimurium [3] = assay: Bactericidal activity against Salmonella typhimurium ATCC 14028; conditions: Salmonella enterica subsp. enterica serovar Typhimurium; in short: as §1
Escherichia coli [4] = assay: Antibacterial activity against Escherichia coli 1005 after 24 hrs
In short: (§2)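 Broth microdilution. Mid-log bacteria in MHB at a final (0.5−1) × 10^5 CFU/mL were mixed with equal volumes of peptide serially diluted in 0.2% BSA. Plates were incubated 24 h at 37 °C and read at A492. MIC is the lowest concentration inhibiting 95% of growth. Each test was repeated at least 3 times.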

Escherichia coli [5] = assay: Antibacterial activity against Escherichia coli ATCC 25922 after 18 hrs in presence of FeCl3 by broth dilution method
Staphylococcus aureus [6] = assay: Bactericidal activity against methicillin-resistant Staphylococcus aureus ATCC 4330
In short: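 Bacteria at (0.5−1) × 10^5 CFU/mL in MHB were exposed to serially diluted peptide (0.2% BSA) for 24 h at 37 °C, then 50 μL aliquots were plated on agar overnight. MBC is the lowest concentration killing >99.9% of cells. At least 3 repeats.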

Escherichia coli [7] = assay: Antibacterial activity against Escherichia coli ATCC 25922 after 18 hrs in presence of 25% human heat-inactivated serum by broth dilution method
Escherichia coli [8] = assay: Antibacterial activity against Escherichia coli ATCC 25922 after 18 hrs in presence of MgCl2 by broth dilution method
[9] = tested on: Salmonella enterica subsp. enterica serovar Pullorum; assay: Bactericidal activity against Salmonella pullorum ATCC 7913; in short: as §1
Escherichia coli [10] = assay: Antibacterial activity against Escherichia coli ATCC 25922 after 18 hrs in presence of NH4Cl by broth dilution method
[11] = tested on: Staphylococcus epidermidis; assay: Antibacterial activity against Staphylococcus epidermidis ATCC 12228 after 24 hrs; in short: as §2
Escherichia coli [12] = assay: Antibacterial activity against Escherichia coli ATCC 25922 after 18 hrs in presence of 50% human heat-inactivated serum by broth dilution method
Staphylococcus aureus [13] = assay: Antibacterial activity against methicillin-resistant Staphylococcus aureus ATCC 4330 after 24 hrs
In short: (§3)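 Modified NCCLS broth microdilution. Mid-log bacteria at (0.5−1) × 10^5 CFU/mL in MHB were mixed 1:1 with peptide serially diluted in 0.2% BSA and incubated 24 h at 37 °C. Absorbance was read at 492 nm; MIC is the lowest concentration inhibiting 95% of growth. At least 3 repeats.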

[14] = tested on: Staphylococcus epidermidis; assay: Bactericidal activity against Staphylococcus epidermidis ATCC 12228; in short: as §1
Escherichia coli [15] = assay: Antibacterial activity against Escherichia coli ATCC 25922 after 18 hrs in presence of KCl by broth dilution method
Staphylococcus aureus [16] = assay: Bactericidal activity against Staphylococcus aureus ATCC 25923; in short: as §1
Staphylococcus aureus [17] = assay: Antibacterial activity against Staphylococcus aureus ATCC 29213 after 24 hrs; in short: as §3
Staphylococcus aureus [18] = assay: Bactericidal activity against Staphylococcus aureus ATCC 29213; in short: as §1
Escherichia coli [19] = assay: Bactericidal activity against Escherichia coli 1005; in short: as §1
Escherichia coli [20] = assay: Antibacterial activity against Escherichia coli ATCC 25922 after 18 hrs in presence of NaCl by broth dilution method
Escherichia coli [21] = assay: Antibacterial activity against Escherichia coli ATCC 25922 after 24 hrs; in short: as §2
Escherichia coli [22] = assay: Antibacterial activity against Escherichia coli ATCC 25922 after 18 hrs in presence of CaCl2 by broth dilution method
Salmonella typhimurium [23] = assay: Antibacterial activity against Salmonella typhimurium ATCC 14028 after 24 hrs; conditions: Salmonella enterica subsp. enterica serovar Typhimurium; in short: as §2
Escherichia coli [24] = assay: Antibacterial activity against Escherichia coli ATCC 25922 after 18 hrs in presence of 12.5% human heat-inactivated serum by broth dilution method
[25] = tested on: Salmonella enterica subsp. enterica serovar Pullorum; assay: Antibacterial activity against Salmonella pullorum ATCC 7913 after 24 hrs; in short: as §2
Staphylococcus aureus [26] = assay: Antibacterial activity against Staphylococcus aureus ATCC 25923 after 24 hrs; in short: as §3

GENTAMICIN
8 µM: MBC99.9 (Staphylococcus aureus [6]) | MIC95 (Staphylococcus aureus [13])
2 µM: MBC99.9 (Escherichia coli [1]) | MIC (Escherichia coli [2]) | MBC99.9 [9] | MIC (Escherichia coli [10]) | MIC (Escherichia coli [12]) | MIC (Escherichia coli [20]) | MIC95 (Salmonella typhimurium [23])
1 µM: MIC (Escherichia coli [5]) | MIC (Escherichia coli [7]) | MIC (Escherichia coli [8]) | MBC99.9 [14] | MIC (Escherichia coli [15]) | MBC99.9 (Staphylococcus aureus [16]) | MIC95 (Staphylococcus aureus [17]) | MBC99.9 (Staphylococcus aureus [18]) | MBC99.9 (Escherichia coli [19]) | MIC95 (Escherichia coli [21]) | MIC (Escherichia coli [22]) | MIC (Escherichia coli [24]) | MIC95 [25] | MIC95 (Staphylococcus aureus [26])
0.5 µM: MIC95 (Escherichia coli [4]) | MIC95 [11]
4 µM: MBC99.9 (Salmonella typhimurium [3])
